Compound activity: PubChem BioAssay, Broad Institute
This is a sample that favours compounds with a hit; in the whole collection about 2.2% have one here.
DYRK1A inh = inhibitors of rat Dyrk1A kinase | Q63470 | ADP-Glo luminescence, NFATc1 peptide | inhibition, % at 12.5 µM | hit rate 0.43% among 310,000 | AID 504441; in the data active = inhibition above about 50%;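 note: plate controls were vehicle with enzyme for no effect and no enzyme for full effect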
CAL PDZ FP-1 = human CAL PDZ-peptide interaction inhibition. Q9HD26. purified CAL PDZ, TMR-peptide fluorescence polarization, 1 h. inhibition, % at 20 µM. hit rate 0.02% among 330,000. AID 504414;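 active = highest replicate inhibition of at least 40%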;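 note: plate controls were DMSO neutral control wells for no effect and unlabeled competitor peptide control wells for full effect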
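material = purified tagged CAL PDZ domain construct (CerCALP) | buffer or medium = sodium phosphate/NaCl buffer pH 7.4 with TCEP, IgG, Thesit | reagent = TMR-labelled reporter peptide T*-PRC34 bound in PDZ groove | incubation = 1 h room-temperature incubation prior to read | measured by = fluorescence polarization (mP) | evaluation = percent inhibition from loss of millipolarization | control set = unlabelled peptide and DMSO controls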
Rtt109 HAT inh = inhibitors of Candida albicans Rtt109/Vps75 histone acetyltransferase; Q5AAJ8; hit rate 0.16% among 330,000; inhibition, % at 34.9 µM; purified Rtt109/Vps75, ThioGlo CoA-SH fluorescence, 4 h;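 active = inhibition of at least 50% in every replicate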
dFosB activator = enhances mouse delta FosB homodimer DNA binding | P13346 | purified delta FosB, TAMRA-CDK5 oligo fluorescence polarization; percent of positive-control signal above neutral wells | activation, % at 25 µM | hit rate 0.99% among 340,000 | AID 493131;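 active = mean activation above about 17%, with every replicate also reaching it, limit read from the data, passing the limit was not always enough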
CAL PDZ FP-2 = blocks peptide binding to the human CAL PDZ domain. Q9HD26. purified CAL PDZ, TMR-peptide fluorescence polarization, 1 h. inhibition, % at 24.9 µM. hit rate 0.92% among 300,000;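 active = mean inhibition of at least 30% with at least half of replicates also reaching 30%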;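 note: 0% = DMSO neutral control and 100% = excess unlabeled competitor peptide PRC23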
CDK5 p35 inh = blocks human CDK5/p35 kinase activity; Recombinant CDK5/p35, ADP-Glo luminescence, 60 min; inhibition, % at 10 µM; hit rate 0.01% among 330,000; AID 488839;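 active = highest replicate inhibition of at least 50% and at least 75% of replicates reaching 50%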;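 note: plate controls were DMSO neutral control for no effect and GW8510 at 10 µM for full effect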
The depositor's hits bear a star; u = inconclusive; x = no result given.

SMILES	DYRK1A inh	CAL PDZ FP-1	Rtt109 HAT inh	dFosB activator	CAL PDZ FP-2	CDK5 p35 inh
Cc1nc2c(sc(=S)n2Cc2ccco2)c(=O)n1CC(=O)Nc1ccccc1Cl	4.3	-3.9	-4.1	56.4*	-4.1	-11.9
COc1ccc(OC)c(C(=O)COC(=O)c2cccnc2SC)c1	-0.7	-1.9	0.3	-19.9	35.3*	1.7
COc1ccc2c(c1)CCc1cnc(N)nc1-2	x	-0.6	-3.9	-7.2	0.0	7.0
CCCCN(C)CCNC(=S)Nc1ccc2nc(N3CCN(CC)CC3)cc(C)c2c1	17.2	0.0	4.8	u	-1.7	1.9
O=C(Nc1ccc(F)cc1)Nc1ccccc1F	-4.1	-1.3	x	-1.4	-0.9	1.1
Cc1ccccc1C(=O)NCCNC(=O)c1ccco1	-5.3	-3.4	50.6*	3.3	6.6	-3.2
COc1ccccc1-n1c(=S)[nH]c2c(sc(=S)n2-c2ccccc2C)c1=O	3.1	0.8	2.8	-8.5	74.8*	-1.0
Cc1ccc(S(=O)(=O)N2CC(O)CC2C(=O)O)cc1 (stereo not given)	-2.4	-1.7	-3.8	2.0	-3.7	1.0
CC(=O)Nc1ccc(C(=O)NNC(=O)c2cccc(C)c2)cc1	-4.1	-0.6	-2.6	-5.1	41.1*	0.8
COc1ccc(S(=O)(=O)N2CCOCC2)cc1NC(=O)CSc1nnc(C2CC2)n1N	0.2	-1.1	-10.6	-2.0	-4.6	0.5
Cc1ccccc1NC(=O)CCCCC(=O)Nc1ccccc1C	5.5	-1.0	13.6	5.6	6.9	-0.1
COc1cc(/C=C2\SC(=S)N(CC(=O)Nc3ccc(O)cc3)C2=O)cc(OC)c1OC	-4.8	-1.7	-0.2	17.8*	-3.1	-1.1
Cc1ccc(-c2csc3nnc(SCC(=O)Nc4nsc(-c5ccccc5)n4)n23)cc1	12.1	-2.9	0.8	7.3	x	-1.8
Cc1cc(NC(=O)c2ccc(C#N)cc2)n(-c2ccccn2)n1	x	0.2	8.6	-8.7	78.1*	-1.3
Cc1nnc(NC(=O)CSc2nnc3c(n2)[nH]c2ccc(Br)cc23)s1	-0.2	-0.2	-2.7	153.4*	x	3.2
O=C(CCOc1ccccc1)Nc1ccc(S(=O)(=O)Nc2ncccn2)cc1	4.5	0.5	-6.3	-7.1	x	-2.4
O=C(CSc1ncnc2ccccc12)NCC(=O)c1ccccc1	-2.0	-2.1	-15.1	-2.8	2.4	2.0
CC1(C)CC(=O)C(C(=O)/C=C/c2ccco2)C(=O)C1	-1.3	0.2	-3.5	-3.6	x	-0.7
O=C(CSc1nnc(-c2ccc(Br)cc2)o1)Nc1cccc(C(=O)O)c1	3.4	-0.1	-1.9	-2.3	-4.3	1.4
O=C(Oc1c(CN2CCOCC2)cc(Cl)c2cccnc12)c1ccccc1	2.7	-0.3	6.6	-7.9	47.4*	-0.4
CCCCCCCCCCCCCCCCn1cc[n+](CC(C)=O)c1	1.7	-0.8	111.7*	-172.8	-3.4	4.1
COc1cc2c(cc1OC)-c1cc(Nc3cccc(F)c3)nc(=O)n1CC2	-2.2	-0.6	-0.2	-21.3	2.1	-0.4
O=C(COC(=O)c1cc(NS(=O)(=O)c2cccs2)ccc1O)Nc1cc(Cl)ccc1Cl	0.3	-0.2	4.0	50.8*	2.6	0.4
Cn1cc([C@@H]2C[C@H]3CN(Cc4cccc(Cl)c4)C(=O)[C@]34CCCN24)c2ccccc21	-6.5	-2.0	0.3	2.7	5.1	-0.8
O=C(O)Cc1sc(-c2ccc(Cl)cc2)nc1-c1ccccc1	7.7	-1.2	-1.5	-3.5	54.3*	0.1
O=c1c(-c2ccc(O)cc2)coc2cc(O)ccc12	31.0	-0.6	0.7	-5.9	-8.3	2.2
O=C(N/N=C/c1ccc(O)cc1)c1cc(-c2ccccc2)nc2ccccc12	-1.4	-1.0	-10.0	29.0*	-4.0	0.1
CN(C)C1=NCCN1CCc1cccc(F)c1	-5.8	0.7	-7.6	0.6	1.1	0.2
COc1ccccc1NC(=O)c1cccc(N2C(=O)C3C4C=CC(C4)C3C2=O)c1 (stereo not given)	6.3	-0.6	1.6	-4.2	50.3*	0.6
O=C(Nc1ccccc1)OC1CCC2CC1CCC2OC(=O)Nc1ccccc1 (stereo not given)	1.0	-0.8	18.2	-5.9	31.6*	0.2
